Active and inactive are the calls of the source. The calls are words filed in the database; no cut-off is given here.

The record followed here is ChEMBL document CHEMBL1129463, “Discovery of 1,5-benzodiazepines with peripheral cholecystokinin (CCK-A) receptor agonist activity (II): Optimization of the C3 amino substituent” (J Med Chem, 1996).

Test [1] is filed under the species Cavia porcellus. Put plainly: In vitro functional activity on the isolated guinea pig gallbladder. More on the design: concentration or dose not given beside the values.
Test [2] is filed under the species Cavia porcellus. Put plainly: In vitro Functional activity on the isolated guinea pig gallbladder following incubation at 1 micro M percent contraction normalized to that for CCK-8. The method in brief: (§1)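 Contraction is expressed as percent of the CCK-8 (1 μM) response. Non-contracting compounds were tested for antagonism against a CCK-8 curve (10⁻¹¹ to 10⁻⁶ M).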

The species entered for test [3] is Cavia porcellus. Put plainly: In vitro Functional activity on the isolated guinea pig gallbladder following incubation at 30 uM percent contraction normalized to that for CCK-8; inactive. The method in brief:
as §1

The species entered for test [4] is Cavia porcellus. In words: Maximum contractile response at 30 uM, normalized to CCK-8 (1 uM). The format is functional.
Test [5] is filed under the species Cavia porcellus. Put plainly: In vitro potency on the isolated guinea pig gallbladder. The test is classed as functional.
Test [6] concerns Mus musculus. In words: Compound was tested in vivo for its activity in mouse gallbladder emptying assay at dose of 1 umol/kg po; ia = Inactive. The test is classed as functional, organism-based.
The test system of test [7] is Mus musculus. Put plainly: Compound was tested in vivo for Percent Maximal response in mouse gallbladder emptying assay at dose of 1 umol/kg po; ia = Inactive. The test is classed as functional, organism-based.
Test [8] has as its system Rattus norvegicus. In words: Compound was tested in vivo for its Percent Maximal anorectic potency in rats at dose of 0.1 umol/kg ip. The test is classed as functional.
In test [9] the test system is Rattus norvegicus. Put plainly: Compound was tested in vivo for its anorectic potency in rats at dose of 0.5 umol/kg ip.
In test [10] the test system is Rattus norvegicus. In words: Compound was tested in vivo for its Percent Maximal anorectic potency in rats at dose of 10 umol/kg po; ia = Inactive.
Test [11] relates to Mus musculus. Put plainly: Compound was tested in vivo Percent Maximal response activity in mouse gallbladder emptying assay at dose of 1 nmol/kg ip.
The species entered for test [12] is Cavia porcellus. In words: In-vitro potency on the isolated guinea pig gallbladder. The format is functional.
Test [13] concerns Mus musculus. Put plainly: Compound was tested in vivo for its activity in mouse gallbladder emptying assay at dose of 0.1 umol/kg ip. The format is functional.
For test [14], the system named is Rattus norvegicus. In words: Compound was tested in vivo for its Percent Maximal anorectic potency in rats at dose of 0.5 umol/kg ip.

`CC(C)N(C(=O)CN1C(=O)C(NC(=O)Nc2ccccc2O)C(=O)N(c2ccccc2)c2ccccc21)c1ccccc1` (stereo not drawn) showed an Activity in the test filed under Cavia porcellus [1] of 16%. For `CC(C)N(C(=O)CN1C(=O)C(NC(=O)Nc2cccc(NS(=O)(=O)C(F)(F)F)c2)C(=O)N(c2ccccc2)c2ccccc21)c1ccccc1` (stereo not drawn), the Activity is 87% in the test listed under Cavia porcellus [2] and 89% in the test listed under Cavia porcellus [1].

`Cc1ccccc1NC(=O)NC1C(=O)N(CC(=O)N(c2ccccc2)C(C)C)c2ccccc2N(c2ccccc2)C1=O` (stereo not drawn): in the test listed under Cavia porcellus [1], the Activity came out at 34%.

In the test filed under Cavia porcellus [1], `CC(C)N(C(=O)CN1C(=O)C(NC(=O)Nc2cccc(OCC(N)=O)c2)C(=O)N(c2ccccc2)c2ccccc21)c1ccccc1` (stereo not drawn) yielded an Activity of 95%. In turn, `CC(C)N(C(=O)CN1C(=O)C(NC(=O)Nc2ccc(C(=O)O)cc2)C(=O)N(c2ccccc2)c2ccccc21)c1ccccc1` (stereo not drawn) gave an Activity in the test listed under Cavia porcellus [1] of 14%.

As to `CC(C)N(C(=O)CN1C(=O)C(NC(N)=O)C(=O)N(c2ccccc2)c2ccccc21)c1ccccc1` (stereo not drawn), in the test filed under Cavia porcellus [3], the outcome was inactive. For `CC(C)N(C(=O)CN1C(=O)C(NC(=O)Nc2ccccc2)C(=O)N(c2ccccc2)c2ccccc21)c1ccccc1` (stereo not drawn), the Max is 86% in the test filed under Cavia porcellus [4], 96% in the test on Rattus norvegicus [8] and 78% in the test on Mus musculus [11]. The same molecule showed an EC50 in the test filed under Cavia porcellus [5] of 1260 nM. Moreover, the Activity in the test listed under Cavia porcellus [1] is reported as 86%. For the same molecule, in the test with Mus musculus [6], the ED50 entry was “inactive”. In addition, the Max entry with Mus musculus [7] and in the test with Rattus norvegicus [10] was “inactive” each time. In the test with Rattus norvegicus [9], this molecule yielded an ED50 of 0.95 µmol/kg. The molecule `CC(C)N(C(=O)CN1C(=O)C(NC(=O)c2ccccc2C(=O)O)C(=O)N(c2ccccc2)c2ccccc21)c1ccccc1` (stereo not drawn) came in with an Activity in the test filed under Cavia porcellus [1] of 58%. `CC(C)N(C(=O)CN1C(=O)C(NC(=O)Nc2cccc(OCCN(C)C)c2)C(=O)N(c2ccccc2)c2ccccc21)c1ccccc1` (stereo not drawn) showed an Activity in the test listed under Cavia porcellus [1] of 2%. On to `CC(C)N(C(=O)CN1C(=O)C(NC(=O)c2ccncc2)C(=O)N(c2ccccc2)c2ccccc21)c1ccccc1` (stereo not drawn), for which the Activity in the test listed under Cavia porcellus [1] is recorded as 43%. `CC(C)N(C(=O)CN1C(=O)C(NC(=O)c2c[nH]c3ccccc23)C(=O)N(c2ccccc2)c2ccccc21)c1ccccc1` (stereo not drawn) showed an Activity in the test listed under Cavia porcellus [1] of 5%. In the case of `CC(C)N(C(=O)CN1C(=O)C(NC(=O)Nc2cccc(OCC(=O)O)c2)C(=O)N(c2ccccc2)c2ccccc21)c1ccccc1` (stereo not drawn), the Activity in the test listed under Cavia porcellus [2] came out at 85%; in the test filed under Cavia porcellus [1], 98%. `CC(C)N(C(=O)CN1C(=O)C(NC(=O)Nc2cccc(S(C)(=O)=O)c2)C(=O)N(c2ccccc2)c2ccccc21)c1ccccc1` (stereo not drawn) registered an Activity in the test listed under Cavia porcellus [1] of 53%. In the test listed under Cavia porcellus [1], `CC(C)N(C(=O)CN1C(=O)C(NC(=O)Cc2ccccc2)C(=O)N(c2ccccc2)c2ccccc21)c1ccccc1` (stereo not drawn) came in with an Activity of 28%. Regarding `CC(C)N(C(=O)CN1C(=O)C(NC(=O)Nc2cccc(CO)c2)C(=O)N(c2ccccc2)c2ccccc21)c1ccccc1` (stereo not drawn), the Activity in the test listed under Cavia porcellus [2] came out at 85%; in the test filed under Cavia porcellus [1] it was 90%. As to `CC(C)N(C(=O)CN1C(=O)C(NC(=O)Nc2cccc(O)c2)C(=O)N(c2ccccc2)c2ccccc21)c1ccccc1` (stereo not drawn), the values for the Activity in the test listed under Cavia porcellus [2] and in the test filed under Cavia porcellus [1] were 82% and 89%, respectively.

For the molecule `CC(C)N(C(=O)CN1C(=O)C(NC(=O)Nc2cccc(OCC(=O)N3CCOCC3)c2)C(=O)N(c2ccccc2)c2ccccc21)c1ccccc1` (stereo not drawn), the Activity in the test listed under Cavia porcellus [1] was 78%. With `CC(C)N(C(=O)CN1C(=O)C(NC(=O)Nc2cccc(N)c2)C(=O)N(c2ccccc2)c2ccccc21)c1ccccc1` (stereo not drawn), the Activity in the test filed under Cavia porcellus [2] was determined as 50%; in the test filed under Cavia porcellus [1] it was 76%.

For the molecule `CC(C)N(C(=O)CN1C(=O)C(NC(=O)Nc2cccc(CC(=O)O)c2)C(=O)N(c2ccccc2)c2ccccc21)c1ccccc1` (stereo not drawn), the Activity in the test listed under Cavia porcellus [1] came to 89%. In turn, `CC(C)N(C(=O)CN1C(=O)C(NC(=O)Nc2cccc(OCC(=O)N(C)C)c2)C(=O)N(c2ccccc2)c2ccccc21)c1ccccc1` (stereo not drawn) had an Activity in the test filed under Cavia porcellus [1] of 77%. The same measure, in the same setting: for `CC(C)N(C(=O)CN1C(=O)C(NC(=O)Nc2cccc(Cl)c2)C(=O)N(c2ccccc2)c2ccccc21)c1ccccc1` (stereo not drawn) the value was 7%.

For the molecule `CSCC[C@H](NC(=O)[C@H](Cc1ccc(OS(=O)(=O)O)cc1)NC(=O)[C@@H](N)CC(=O)O)C(=O)NCC(=O)N[C@@H](Cc1c[nH]c2ccccc12)C(=O)N[C@@H](CCSC)C(=O)N[C@@H](CC(=O)O)C(=O)N[C@@H](Cc1ccccc1)C(N)=O` [SINCALIDE], the figures for the Max in the test filed under Cavia porcellus [4], in the test with Rattus norvegicus [14] and in the test with Mus musculus [11] were 100%, 95% and 95%, respectively. This molecule showed an EC50 in the test listed under Cavia porcellus [12] of 0.794 nM. Further, the ED50 in the test with Mus musculus [13] is 3e-05 µmol/kg; in the test on Rattus norvegicus [9], 0.027 µmol/kg. In addition, the Max entry in the test with Rattus norvegicus [10] was “inactive”. `COc1ccc(NC(=O)NC2C(=O)N(CC(=O)N(c3ccccc3)C(C)C)c3ccccc3N(c3ccccc3)C2=O)cc1` (stereo not drawn) showed an Activity in the test filed under Cavia porcellus [1] of 38%. `COc1cccc(NC(=O)NC2C(=O)N(CC(=O)N(c3ccccc3)C(C)C)c3ccccc3N(c3ccccc3)C2=O)c1` (stereo not drawn) came in with an Activity in the test filed under Cavia porcellus [1] of 78%. With `CC(C)NC(=O)NC1C(=O)N(CC(=O)N(c2ccccc2)C(C)C)c2ccccc2N(c2ccccc2)C1=O` (stereo not drawn), in the test filed under Cavia porcellus [1], the Activity stood at 22%. Molecule `CC(C)N(C(=O)CN1C(=O)C(NC(=O)c2cccc(C(=O)O)c2)C(=O)N(c2ccccc2)c2ccccc21)c1ccccc1` (stereo not drawn) had an Activity in the test listed under Cavia porcellus [1] of 56%. Same read-out and setting: for `Cc1ccc(NC(=O)NC2C(=O)N(CC(=O)N(c3ccccc3)C(C)C)c3ccccc3N(c3ccccc3)C2=O)cc1` (stereo not drawn) the value was 20%; for `CC(C)N(C(=O)CN1C(=O)C(NC(=O)NCc2ccccc2)C(=O)N(c2ccccc2)c2ccccc21)c1ccccc1` (stereo not drawn), 1%; for `CC(C)N(C(=O)CN1C(=O)C(NC(=O)c2cc3ccccc3o2)C(=O)N(c2ccccc2)c2ccccc21)c1ccccc1` (stereo not drawn), 35%.

In the case of `CSc1cccc(NC(=O)NC2C(=O)N(CC(=O)N(c3ccccc3)C(C)C)c3ccccc3N(c3ccccc3)C2=O)c1` (stereo not drawn), in the test filed under Cavia porcellus [1], the Activity is reported as 58%. For the molecule `CC(C)N(C(=O)CN1C(=O)C(NC(=O)Nc2cccc(N(C)C)c2)C(=O)N(c2ccccc2)c2ccccc21)c1ccccc1` (stereo not drawn), the Activity is 29% in the test listed under Cavia porcellus [2] and 58% in the test listed under Cavia porcellus [1]. Consider `CC(C)N(C(=O)CN1C(=O)C(NC(=O)c2ccccc2)C(=O)N(c2ccccc2)c2ccccc21)c1ccccc1` (stereo not drawn), for which the Activity in the test filed under Cavia porcellus [1] turned out to be 57%. The molecule `CC(C)N(C(=O)CN1C(=O)C(NC(=O)c2cccnc2)C(=O)N(c2ccccc2)c2ccccc21)c1ccccc1` (stereo not drawn) had an Activity in the test listed under Cavia porcellus [1] of 43%.

As for `CC(C)N(C(=O)CN1C(=O)C(NC(=O)Nc2cccc(-c3nn[nH]n3)c2)C(=O)N(c2ccccc2)c2ccccc21)c1ccccc1` (stereo not drawn), the Activity in the test listed under Cavia porcellus [2] is recorded as 64%; in the test listed under Cavia porcellus [1], 79%. Take `CC(C)N(C(=O)CN1C(=O)C(NC(=O)N2CCNCC2)C(=O)N(c2ccccc2)c2ccccc21)c1ccccc1` (stereo not drawn): the outcome in the test filed under Cavia porcellus [3] was inactive.

On to `Cc1cccc(NC(=O)NC2C(=O)N(CC(=O)N(c3ccccc3)C(C)C)c3ccccc3N(c3ccccc3)C2=O)c1` (stereo not drawn), for which the Activity in the test filed under Cavia porcellus [1] was found to be 5%. The molecule `CC(C)N(C(=O)CN1C(=O)C(NC(=O)Nc2cccc(C(N)=O)c2)C(=O)N(c2ccccc2)c2ccccc21)c1ccccc1` (stereo not drawn) had an Activity in the test listed under Cavia porcellus [1] of 76%.

In general, EC50 refers to the concentration needed to bring the measured effect to its halfway point. As usually defined, the ED50 is the dose at which the effect has come halfway, by size or by number of responders.
